Species: Bos taurus
Assay: Tested in vitro at 30 uM for its ability to inhibit the human recombinant IL-1-beta-induced breakdown of bovine cartilage in a cartilage organ culture assay
Assay type: functional
Conditions: Cartilage tissue
Outline: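 Cartilage organ culture screen at a single 30 µM concentration. Bovine nasal septum explants in DMEM/5% FCS with rh IL-1β 500 ng/mL, 40 h, 37 °C, 95% air/5% CO2. Proteoglycan breakdown read as GAG release by dimethylmethylene blue; 35SO4 uptake over a further 2 h used for viability. Eight replicates; percent inhibition.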

Point of comparison: `COc1cccc(OC)c1-n1sc2ncccc2c1=O`, inhibition 40%. Against it:
- COc1cc2c(=O)n(-c3ccccc3)sc2c(OC)n1 — lower, 39%
- COc1ccc(-n2sc3c(O)nc(O)nc3c2=O)cc1 — higher, 49%
- COc1nc(OC)c2sn(-c3ccc(C(F)(F)F)cc3)c(=O)c2n1 — lower, 39%
- COc1nc(OC)c2sn(-c3ccccc3)c(=O)c2n1 — the same, 40%
- Nc1cccc(-n2sc3ncccc3c2=O)c1 — lower, 34%
- N#Cc1ccc(-n2sc3ncccc3c2=O)cc1 — the same, 40%
- COC(=O)c1cccc(-n2sc3ncccc3c2=O)c1 — lower, 35%
- O=c1c2cccnc2sn1-c1ccccc1Cl — lower, 0%
- COc1ccc(-n2sc3c(OC)nccc3c2=O)cc1 — lower, 20%
- O=c1c2cccnc2sn1-c1ccc(C(F)(F)F)cc1 — lower, 17%
- CS(=O)(=O)Nc1ccc(-n2sc3ncccc3c2=O)cc1 — lower, 28%
- O=c1c2ccnc(Cl)c2sn1-c1ccccc1 — lower, 38%
- O=c1c2cccnc2sn1-c1cccc([N+](=O)[O-])c1 — lower, 37%
- COc1ccc(-n2sc3c(OC)nc(OC)nc3c2=O)cc1 — higher, 50%
- O=c1c2cccnc2sn1-c1ccccn1 — lower, 23%

Species: Bos taurus
Assay: In vitro inhibition of human recombinant IL-1-beta-induced breakdown of bovine cartilage in a cartilage organ culture assay
Assay type: functional
Conditions: not given
Outline: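 Bovine nasal septum cartilage discs (1 mm × 8 mm, cut in eighths) cultured in DMEM + 5% FCS with antibiotics, ± rh IL-1β 500 ng/mL ± drug (DMSO ≤1%) for 40 h at 37 °C. Released GAG measured by 1,9-dimethylmethylene blue against chondroitin sulfate standard, µg/mg wet weight. Eight replicates per group; dose response gives IC50 (µM).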

Point of comparison: `O=c1c2cccnc2sn1-c1ccc(Cl)cc1`, IC50 8.5 µM. Against it:
- COC(=O)c1cccc(OC)c1-n1sc2ncccc2c1=O — within 1.5-fold, 8 µM
- COc1ccc2c(c1)c(CC(=O)O)c(C)n2C(=O)c1ccc(Cl)cc1 [INDOMETHACIN] — higher, > 30 µM
- CN(C)[C@@H]1C(O)=C(C(N)=O)C(=O)[C@@]2(O)C(O)=C3C(=O)c4c(O)cccc4[C@@](C)(O)[C@H]3C[C@@H]12 [TETRACYCLINE] — higher, > 30 µM
- O=c1c2cccnc2sn1-c1ccc(F)cc1 — within 1.5-fold, 12 µM
- O=C1CCN(c2ccccc2)N1 [PHENIDONE] — higher, > 30 µM
- COC(=O)c1ccccc1-n1sc2ncccc2c1=O — 2.9-fold higher, 25 µM
- COc1ccc2cc([C@H](C)C(=O)O)ccc2c1 [NAPROXEN] — higher, > 30 µM

Each compound was assayed against Stromelysin-1 (Homo sapiens) (UniProt P08254) (assay: Tested for inhibition of stromelysin using [3H]transferrin, following pre-incubation with prostromelysin for 0 hr prior to activation by plasmin). Conditions: concentration not given here.
Chain of Stromelysin-1 (Homo sapiens) (P08254 whole entry, looked up): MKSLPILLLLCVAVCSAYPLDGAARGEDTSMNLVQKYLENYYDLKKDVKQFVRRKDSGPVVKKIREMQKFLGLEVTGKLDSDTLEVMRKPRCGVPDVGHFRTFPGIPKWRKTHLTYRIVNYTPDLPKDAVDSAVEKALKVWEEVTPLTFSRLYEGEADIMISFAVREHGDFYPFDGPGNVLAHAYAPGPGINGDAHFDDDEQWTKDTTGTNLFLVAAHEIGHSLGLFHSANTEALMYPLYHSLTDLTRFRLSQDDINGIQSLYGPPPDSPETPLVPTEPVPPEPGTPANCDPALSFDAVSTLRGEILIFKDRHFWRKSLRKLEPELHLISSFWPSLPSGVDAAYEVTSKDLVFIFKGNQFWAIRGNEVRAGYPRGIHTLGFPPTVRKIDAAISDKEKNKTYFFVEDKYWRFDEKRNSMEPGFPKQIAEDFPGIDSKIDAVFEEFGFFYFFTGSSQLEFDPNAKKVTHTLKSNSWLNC

Point of comparison: `COc1ccc(-n2sc3ncccc3c2=O)c(OC)c1`, inhibition 45%. Against it:
- COc1ccc(OC)c(-n2sc3ncccc3c2=O)c1 — higher, 51%

These compounds were tested against Stromelysin-1 (Homo sapiens) (UniProt P08254) (assay: Tested for inhibition of stromelysin using [3H]transferrin, following pre-incubation with prostromelysin for 3 hr prior to activation by plasmin). Conditions: concentration not given here.

Point of comparison: `COc1ccc(OC)c(-n2sc3ncccc3c2=O)c1`, inhibition 68%. Against it:
- COc1ccc(-n2sc3ncccc3c2=O)c(OC)c1 — lower, 65%

Reference: ChEMBL document CHEMBL1127463, “Heteroaryl-fused 2-phenylisothiazolone inhibitors of cartilage breakdown” (J Med Chem, 1994)
